# Experimental data: ChEMBL document CHEMBL2151034, “Synthesis, biological evaluation and molecular docking studies of 3-(triazolyl)-coumarin derivatives: effect on inducible nitric oxide synthase” (Eur J Med Chem, 2012)
# The source made the active and inactive calls. The calls are words filed in the database; no cut-off is given here.
# Experiments:
# [1] = molecular target: T1, Nitric oxide synthase 3 (Rattus norvegicus) (UniProt Q62600); assay: Inhibition of eNOS in rat PMEC assessed as reduction in nitrite level at 100 uM after 48 hrs by Griess method
# T1 sequence (whole entry): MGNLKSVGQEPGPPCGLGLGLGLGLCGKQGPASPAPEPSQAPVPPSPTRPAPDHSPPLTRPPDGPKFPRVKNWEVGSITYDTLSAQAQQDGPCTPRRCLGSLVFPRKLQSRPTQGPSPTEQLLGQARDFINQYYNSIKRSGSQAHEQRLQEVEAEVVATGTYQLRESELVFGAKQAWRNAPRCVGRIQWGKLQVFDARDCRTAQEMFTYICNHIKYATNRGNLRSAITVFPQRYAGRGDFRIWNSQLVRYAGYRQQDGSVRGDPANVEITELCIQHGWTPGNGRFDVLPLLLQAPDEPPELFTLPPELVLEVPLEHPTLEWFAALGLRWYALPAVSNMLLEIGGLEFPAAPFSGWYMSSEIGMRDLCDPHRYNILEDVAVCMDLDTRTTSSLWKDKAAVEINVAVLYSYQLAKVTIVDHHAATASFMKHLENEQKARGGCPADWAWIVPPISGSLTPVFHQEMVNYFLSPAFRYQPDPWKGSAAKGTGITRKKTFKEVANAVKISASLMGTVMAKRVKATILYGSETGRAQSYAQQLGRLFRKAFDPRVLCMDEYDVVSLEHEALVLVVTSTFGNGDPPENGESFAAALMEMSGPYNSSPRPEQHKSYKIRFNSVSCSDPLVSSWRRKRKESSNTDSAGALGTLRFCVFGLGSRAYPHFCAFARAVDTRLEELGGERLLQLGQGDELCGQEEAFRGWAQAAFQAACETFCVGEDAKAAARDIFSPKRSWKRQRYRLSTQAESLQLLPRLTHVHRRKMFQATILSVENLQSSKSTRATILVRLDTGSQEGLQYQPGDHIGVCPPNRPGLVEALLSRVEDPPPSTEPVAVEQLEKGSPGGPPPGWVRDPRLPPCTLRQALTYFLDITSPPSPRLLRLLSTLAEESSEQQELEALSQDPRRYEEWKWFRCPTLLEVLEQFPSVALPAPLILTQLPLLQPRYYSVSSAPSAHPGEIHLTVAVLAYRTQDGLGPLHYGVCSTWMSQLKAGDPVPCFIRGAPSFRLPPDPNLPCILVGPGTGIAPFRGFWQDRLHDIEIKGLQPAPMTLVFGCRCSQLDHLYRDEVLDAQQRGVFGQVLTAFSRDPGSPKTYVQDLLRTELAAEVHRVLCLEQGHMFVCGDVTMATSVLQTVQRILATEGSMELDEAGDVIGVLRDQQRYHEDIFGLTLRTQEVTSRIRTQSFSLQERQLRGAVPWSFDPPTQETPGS
# Method in brief: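 Primary microvascular endothelial cells from rat cremaster muscle explants, grown in DMEM with 20% fetal calf serum and used at confluence after subculture. Incubated 48 h at 37 °C in 5% CO2 without LPS, with coumarin compounds or L-NAME at 100 µM. Nitrite in supernatant measured by Griess reaction at 550 nm. Mean ± s.e.m. of 4 independent assays.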
# [2] = tested on: Neutrophil; assay: Antiinflammatory activity in Wistar rat neutrophils assessed as inhibition of LPS-stimulated PGE2 production at 1000 uM after 18 hrs by ELISA; assay type: functional, cell-based
# Method in brief: (§1)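 Glycogen-elicited peritoneal neutrophils from male Wistar rats, 1 × 10⁶ cells, 18 h at 37 °C in 5% CO2 with or without E. coli LPS (serotype 026:B6). Compounds given at the same time, dissolved in HBSS; HBSS-treated cells serve as control. Nitrite measured by Griess reaction (absorbance at 550 nm, 10 min). PGE2 measured by ELISA in supernatant stored frozen at −80 °C. Mean ± s.e.m. of 4 independent assays.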
# [3] = tested on: Neutrophil; assay: Antiinflammatory activity in Wistar rat neutrophils assessed as reduction of TNFalpha production at 100 uM after 18 hrs by ELISA; assay type: functional, cell-based
# Method in brief: (§2)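 Rat peritoneal neutrophils elicited by intraperitoneal oyster glycogen, 1 × 10⁶ cells, incubated 18 h at 37 °C in 5% CO2 in medium alone (basal) or with LPS, with compounds in HBSS added at the same time. Supernatant frozen at −80 °C. TNF-α and PGE2 quantified by ELISA in pg/ml. Compared against HBSS-treated cells. Mean ± s.e.m. of 4 independent assays.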
# [4] = tested on: Neutrophil; assay: Inhibition of LPS-induced iNOS expression in Wistar rat neutrophils assessed as reduction of NO production after 18 hrs by Western blot analysis; assay type: functional, cell-based
# Method in brief: (§3)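 Glycogen-elicited Wistar rat neutrophils, 1 × 10⁶ cells, incubated 18 h with LPS plus compound or control. Protein: homogenate in 50 mM Tris pH 7.4 with PMSF, 50 µg run on 7% SDS-PAGE, blocked with casein, mouse monoclonal anti-iNOS at 500 ng/mL, HRP chemiluminescence, densitometry normalized to β-actin. mRNA: real-time PCR against GAPDH, quantified by the Liu and Saint method. Mean ± s.e.m. of 4 independent assays.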
# [5] = Induction of PGE2 production in Wistar rat neutrophils at 100 uM after 18 hrs by ELISA; assay type: cell-based; conditions: neutrophil; method in brief: as §2
# [6] = tested on: Neutrophil; assay: Antiinflammatory activity in Wistar rat neutrophils assessed as inhibition of LPS-stimulated TNFalpha production at 1000 uM after 18 hrs by ELISA; assay type: functional, cell-based; method in brief: as §2
# [7] = tested on: Neutrophil; assay: Antiinflammatory activity in Wistar rat neutrophils assessed as inhibition of LPS-stimulated NO production at 10 to 100 uM after 18 hrs by Griess method; assay type: functional, cell-based; method in brief: as §1
# [8] = tested on: Neutrophil; assay: Antiinflammatory activity in Wistar rat neutrophils assessed as inhibition of LPS-stimulated PGE2 production at 100 uM after 18 hrs by ELISA; assay type: functional, cell-based; method in brief: as §1
# [9] = Cytotoxicity against Wistar rat neutrophils assessed as cell viability; assay type: cell-based, Neutrophil; conditions: read-out: Activity
# [10] = Induction of necrosis in Wistar rat neutrophils; assay type: cell-based; conditions: neutrophil
# [11] = Induction of apoptosis in Wistar rat neutrophils; assay type: cell-based; conditions: neutrophil
# [12] = tested on: Neutrophil; assay: Antiinflammatory activity in Wistar rat neutrophils assessed as reduction of LPS-stimulated TNFalpha production at 100 uM after 18 hrs by ELISA; assay type: functional, cell-based; method in brief: as §2
# [13] = molecular target: Nitric oxide synthase, inducible (Rattus norvegicus) (UniProt Q06518); assay: Inhibition of iNOS activity in LPS-stimulated Wistar rat neutrophils at 100 uM after 18 hrs by enzymatic assay
# Nitric oxide synthase, inducible (Rattus norvegicus), sequence (Q06518 whole entry): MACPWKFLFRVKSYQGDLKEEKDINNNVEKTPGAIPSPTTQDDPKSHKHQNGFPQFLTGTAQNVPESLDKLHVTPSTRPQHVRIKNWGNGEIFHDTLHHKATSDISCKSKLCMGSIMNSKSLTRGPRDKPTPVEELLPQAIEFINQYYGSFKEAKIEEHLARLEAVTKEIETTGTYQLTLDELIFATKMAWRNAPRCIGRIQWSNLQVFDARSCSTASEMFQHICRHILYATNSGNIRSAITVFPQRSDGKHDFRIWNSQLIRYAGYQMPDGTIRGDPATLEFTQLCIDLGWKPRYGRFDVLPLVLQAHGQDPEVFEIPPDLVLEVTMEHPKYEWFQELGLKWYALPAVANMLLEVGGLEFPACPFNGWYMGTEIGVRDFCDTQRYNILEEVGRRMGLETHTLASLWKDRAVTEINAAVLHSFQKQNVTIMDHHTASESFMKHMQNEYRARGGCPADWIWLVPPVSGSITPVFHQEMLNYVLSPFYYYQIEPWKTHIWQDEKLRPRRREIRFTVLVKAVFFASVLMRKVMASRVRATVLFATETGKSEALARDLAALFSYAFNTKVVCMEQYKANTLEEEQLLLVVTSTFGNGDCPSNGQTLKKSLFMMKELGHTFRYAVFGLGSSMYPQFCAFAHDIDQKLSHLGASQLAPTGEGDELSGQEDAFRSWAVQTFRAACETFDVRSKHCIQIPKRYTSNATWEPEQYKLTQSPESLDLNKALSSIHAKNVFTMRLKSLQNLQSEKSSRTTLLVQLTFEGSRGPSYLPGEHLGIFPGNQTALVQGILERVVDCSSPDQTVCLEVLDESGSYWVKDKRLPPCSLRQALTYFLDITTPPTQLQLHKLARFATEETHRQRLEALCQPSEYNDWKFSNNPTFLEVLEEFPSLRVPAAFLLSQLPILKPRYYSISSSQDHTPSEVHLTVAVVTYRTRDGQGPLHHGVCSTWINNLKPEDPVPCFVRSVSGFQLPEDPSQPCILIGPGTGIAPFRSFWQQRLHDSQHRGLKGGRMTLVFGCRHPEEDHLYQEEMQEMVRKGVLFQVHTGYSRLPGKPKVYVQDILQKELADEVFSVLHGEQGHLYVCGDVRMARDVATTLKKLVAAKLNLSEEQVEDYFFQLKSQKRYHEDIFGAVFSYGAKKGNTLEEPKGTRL
# Method in brief: (§4)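 Neutrophils treated 18 h with LPS and compound, then homogenized in cold 50 mM Tris-HCl pH 7.4 with 1 mM PMSF and 1 mM L-citrulline. Homogenates incubated 30 min at 37 °C with 1 mM NADPH. Activity expressed as pmol L-citrulline/min/mg protein, with protein by Bradford. Calcium-independent (iNOS) activity defined by omitting CaCl2 and adding 1 mM EGTA; 1 mM L-NAME used as control. Mean ± s.e.m., n = 4.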
# [14] = tested on: Neutrophil; assay: Inhibition of iNOS expression in Wistar rat neutrophils assessed as reduction of NO production after 18 hrs by Western blot analysis; assay type: functional, cell-based; method in brief: as §3
# [15] = molecular target: Nitric oxide synthase, inducible (Rattus norvegicus) (UniProt Q06518); assay: Inhibition of iNOS in LPS-stimulated Wistar rat neutrophils assessed as decrease in total NOS activity at 100 uM after 18 hrs by enzymatic assay; method in brief: as §4
# [16] = tested on: Rattus norvegicus; assay: Antiinflammatory activity in LPS-induced rat subcutaneous dorsal inflamed tissue assessed as reduction of neutrophil recruitment at 50 mg/kg, ip after 4 hrs post LPS challenge by Giemsa staining; assay type: functional, organism-based; set-up: dose 50 mg/kg
# Method in brief: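 Rat dorsal air pouch: 10 mL sterile air injected subcutaneously, refilled with 10 mL on day 7. On day 10, 50 mg/kg in 1 mL sterile PBS was given intraperitoneally (per methods) at the same time as LPS (1.5 mg/mL) was injected into the pouch; controls got PBS. Exudate leukocytes were counted 4 h later by Neubauer chamber and dyed smears. Mean ± s.e.m., 3 animals/group.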
# [17] = tested on: Neutrophil; assay: Inhibition of LPS-induced iNOS gene expression in Wistar rat neutrophils assessed as decrease in mRNA level after 18 hrs by real-time PCR analysis; assay type: functional, cell-based; method in brief: as §3
# [18] = tested on: Neutrophil; assay: Inhibition of LPS-induced cytoplasmic iNOS expression in Wistar rat neutrophils assessed as decrease in protein level after 18 hrs by Western blot analysis; assay type: functional, cell-based; method in brief: as §3
# [19] = Induction of TNFalpha production in Wistar rat neutrophils at 100 uM after 18 hrs by ELISA relative to vehicle-treated control; assay type: cell-based; conditions: neutrophil; method in brief: as §2
# [20] = Inhibition of LPS-stimulated NO production in Wistar rat neutrophils at 10 uM after 18 hrs by Griess method; conditions: neutrophil
Structure (SMILES),inhibition [1],inhibition [2],Activity [3],inhibition [4],Activity [5],inhibition [6],inhibition [7],inhibition [8],viability [9],Activity [10],Activity [11],Activity [12],inhibition [13],inhibition [14],inhibition [15],Activity [16],inhibition [17],inhibition [18],Activity [19],Activity [20]
CCCCCCCCCCn1cc(-c2cc3ccccc3oc2=O)nn1,inactive,inactive,inactive,Active,Toxic,inactive,Active,inactive,> 90%,Non-toxic,Non-toxic,inactive,Active,Active,Active,,,,,
N=C(N)NN,,,,,,,,,,,,,,,,Active,,,,
O=c1oc2ccccc2cc1-c1cn(-c2ccccc2)nn1,inactive,inactive,inactive,Active,,inactive,Active,inactive,> 90%,Non-toxic,Non-toxic,inactive,Active,Active,Active,Active,Active,Active,,
CCCCCCn1cc(-c2cc3ccccc3oc2=O)nn1,Active,inactive,inactive,Active,,inactive,,inactive,> 90%,Non-toxic,Non-toxic,inactive,Active,Active,Active,,,,Toxic,Toxic
CCCCCCCCn1cc(-c2cc3ccccc3oc2=O)nn1,inactive,inactive,inactive,Active,Toxic,inactive,Active,inactive,> 90%,Non-toxic,Non-toxic,inactive,Active,Active,Active,,,,,
COC(=O)[C@@H](N)CCCNC(=N)N[N+](=O)[O-],Active,,,,,,,,,,,,,,,,,,,
